The results in this text go back to ChEMBL document CHEMBL4359877, “Identification of benzothiazinones containing an oxime functional moiety as new anti-tuberculosis agents” (Eur J Med Chem, 2019).

Values after ≈ are worked out from the molar mass of the structure shown.

Data set [1] can be described thus: Cytotoxicity against African green monkey Vero cells assessed as reduction in cell viability. It counts as cell-based. The settings on record: chlorocebus sabaeus.
Data set [2] concerns Mycobacterium tuberculosis. Kind of data set: Antimycobacterial activity against Mycobacterium tuberculosis H37Rv ATCC 27294 assessed as reduction in bacterial cell growth incubated for 7 days by microplate alamar blue assay. In kind it is functional. The settings on record: H37Rv ATCC 27294, 168 h. The essentials: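 MABA: H37Rv or clinical MDR isolates (resistant to INH and RFP, Beijing Chest Hospital patients) grown to late log phase in 7H9 with glycerol, Tween 80 and ADC, washed, filtered and frozen. Two-fold compound dilutions with 2 × 10⁵ CFU per well, 37 °C; Alamar blue plus Tween 80 added on day 7, fluorescence (ex 530/em 590) read after 16–24 h. MIC = lowest concentration giving ≥90% fluorescence reduction versus mean of bacterium-only controls; RIF and INH as positive controls.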

Data set [3] relates to Mycobacterium tuberculosis. Kind of data set: Antituberculosis activity against Mycobacterium tuberculosis H37Rv infected in BALB/C mouse assessed as colony forming unit in lungs at 25 mg/kg, po administered once daily via gavage for 5 days per week for 3 weeks starting from 10 days post-infection (reference value: 6.44 +/- 0.34). In kind it is functional.

With `CCON=C1CCC(CN2CCN(c3nc(=O)c4cc(C(F)(F)F)cc([N+](=O)[O-])c4s3)CC2C)CC1` (stereo not given), in data set [1], the CC50 is above 64 µg/mL. Moreover, the MIC90 in data set [2] was below 0.016 µg/mL.

Regarding `CON=C1CC(CN2CCN(c3nc(=O)c4cc(C(F)(F)F)cc([N+](=O)[O-])c4s3)CC2)C1` (stereo not given), in data set [2], the MIC90 was 0.023 µg/mL (≈ 0.0488 µM).

Turning to `CCO/N=C(\C)CCN1CCN(c2nc(=O)c3cc(C(F)(F)F)cc([N+](=O)[O-])c3s2)CC1`, the CC50 in data set [1] was above 64 µg/mL. Besides, the MIC90 in data set [2] was below 0.016 µg/mL.

For `C/C(CCN1CCN(c2nc(=O)c3cc(C(F)(F)F)cc([N+](=O)[O-])c3s2)CC1)=N\OCc1ccccc1`, the CC50 in data set [1] was above 64 µg/mL. Further, in data set [2], the MIC90 is below 0.016 µg/mL.

Take `CCO/N=C(\C)CN1CCN(c2nc(=O)c3cc(C(F)(F)F)cc([N+](=O)[O-])c3s2)CC1`: the CC50 in data set [1] is above 64 µg/mL. For the same compound, the MIC90 in data set [2] is below 0.016 µg/mL.

Take `CCON=C1CC(CN2C(C)CN(c3nc(=O)c4cc(C(F)(F)F)cc([N+](=O)[O-])c4s3)CC2C)C1` (stereo not given): the MIC90 in data set [2] worked out at 0.056 µg/mL (≈ 0.109 µM).

Consider `CCON=C1CC(CN2CCN(c3nc(=O)c4cc(C(F)(F)F)cc([N+](=O)[O-])c4s3)CC2)C1` (stereo not given), for which the CC50 in data set [1] is above 64 µg/mL. In data set [2], the MIC90 is below 0.016 µg/mL.

In the case of `CON=C1CCC(CN2C(C)CN(c3nc(=O)c4cc(C(F)(F)F)cc([N+](=O)[O-])c4s3)CC2C)CC1` (stereo not given), in data set [1], the CC50 is above 64 µg/mL. In data set [2], the MIC90 is below 0.016 µg/mL.

In the case of `CCON=C1CCC(CN2CCN(c3nc(=O)c4cc(C(F)(F)F)cc([N+](=O)[O-])c4s3)[C@@H](C)C2)CC1` (stereo not given in full), in data set [1], the CC50 was above 64 µg/mL. The MIC90 in data set [2] is below 0.016 µg/mL.

As for `CCON=C1CCC(CN2CCN(c3nc(=O)c4cc(C(F)(F)F)cc([N+](=O)[O-])c4s3)C[C@@H]2C)CC1` (stereo not given in full), in data set [1], the CC50 is above 64 µg/mL. The MIC90 in data set [2] is below 0.016 µg/mL.

In the case of `CCON=C1CCC(CN2C(C)CN(c3nc(=O)c4cc(C(F)(F)F)cc([N+](=O)[O-])c4s3)CC2C)CC1` (stereo not given), the CC50 in data set [1] was 60.5 µg/mL (≈ 112 µM). Also, in data set [2], the MIC90 was below 0.016 µg/mL.

Regarding `CO/N=C(\C)CCN1CCN(c2nc(=O)c3cc(C(F)(F)F)cc([N+](=O)[O-])c3s2)CC1`, in data set [1], the CC50 is above 64 µg/mL. Also, the MIC90 in data set [2] is below 0.016 µg/mL.

On to `C/C(CCN1CCC2(CCN(c3nc(=O)c4cc(C(F)(F)F)cc([N+](=O)[O-])c4s3)CC2)C1)=N/OCc1ccccc1`, for which, in data set [2], the MIC90 is 0.119 µg/mL (≈ 0.202 µM).

`CO/N=C(\C)CN1CCN(c2nc(=O)c3cc(C(F)(F)F)cc([N+](=O)[O-])c3s2)CC1`: in data set [2], the MIC90 was found to be 0.037 µg/mL (≈ 0.0831 µM).

Regarding `CCON=C1CCC(CN2CCN(c3nc(=O)c4cc(C(F)(F)F)cc([N+](=O)[O-])c4s3)C[C@H]2C)CC1` (stereo not given in full), in data set [1], the CC50 is above 64 µg/mL. Moreover, the MIC90 in data set [2] is below 0.016 µg/mL.

Take `CON=C1CC(CN2CCN(c3nc(=O)c4cc(C(F)(F)F)cc([N+](=O)[O-])c4s3)CC2C)C1` (stereo not given): the MIC90 in data set [2] amounted to 0.056 µg/mL (≈ 0.115 µM).

`CON=C1CCC(CN2CCN(c3nc(=O)c4cc(C(F)(F)F)cc([N+](=O)[O-])c4s3)C[C@H]2C)CC1` (stereo not given in full): in data set [1], the CC50 was above 64 µg/mL. The MIC90 in data set [2] was below 0.016 µg/mL.

Turning to `CON=C1CCC(CN2CCN(c3nc(=O)c4cc(C(F)(F)F)cc([N+](=O)[O-])c4s3)C[C@@H]2C)CC1` (stereo not given in full), the CC50 in data set [1] is above 64 µg/mL. Further, in data set [2], the MIC90 is below 0.016 µg/mL.

Consider `CCO/N=C(\C)CN1CCC2(CCN(c3nc(=O)c4cc(C(F)(F)F)cc([N+](=O)[O-])c4s3)CC2)C1`, for which the MIC90 in data set [2] is 0.029 µg/mL (≈ 0.0565 µM).

As to `CON=C1CC(CN2C(C)CN(c3nc(=O)c4cc(C(F)(F)F)cc([N+](=O)[O-])c4s3)CC2C)C1` (stereo not given), the MIC90 in data set [2] amounted to 0.066 µg/mL (≈ 0.132 µM).

As to `CCON=C1CC(CN2CCN(c3nc(=O)c4cc(C(F)(F)F)cc([N+](=O)[O-])c4s3)CC2C)C1` (stereo not given), the MIC90 in data set [2] is 0.052 µg/mL (≈ 0.104 µM).

`CON=C1CCC(CN2CC(C)N(c3nc(=O)c4cc(C(F)(F)F)cc([N+](=O)[O-])c4s3)CC2C)CC1` (stereo not given): the MIC90 in data set [2] turned out to be 0.031 µg/mL (≈ 0.0588 µM).

As to `CO/N=C(/C)CCN1CCC2(CCN(c3nc(=O)c4cc(C(F)(F)F)cc([N+](=O)[O-])c4s3)CC2)C1`, the MIC90 in data set [2] turned out to be 0.469 µg/mL (≈ 0.913 µM).

As for `CON=C1CCC(CN2CCN(c3nc(=O)c4cc(C(F)(F)F)cc([N+](=O)[O-])c4s3)CC2C)CC1` (stereo not given), in data set [1], the CC50 was above 64 µg/mL. The MIC90 in data set [2] was below 0.016 µg/mL.

Regarding `CO[C@H]1/C=C/O[C@@]2(C)Oc3c(C)c(O)c4c(O)c(c(/C=N/N5CCN(C)CC5)c(O)c4c3C2=O)NC(=O)/C(C)=C\C=C\[C@H](C)[C@H](O)[C@@H](C)[C@@H](O)[C@@H](C)[C@H](OC(C)=O)[C@@H]1C` [RIFAMPIN], the MIC90 in data set [2] is 0.078 µg/mL (≈ 0.0948 µM).

Consider `CON=C1CCC(CN2CCN(c3nc(=O)c4cc(C(F)(F)F)cc([N+](=O)[O-])c4s3)[C@@H](C)C2)CC1` (stereo not given in full), for which the CC50 in data set [1] is above 64 µg/mL. Further, the MIC90 in data set [2] is below 0.016 µg/mL.

With `C/C(CN1CCN(c2nc(=O)c3cc(C(F)(F)F)cc([N+](=O)[O-])c3s2)CC1)=N\OCc1ccccc1`, the CC50 in data set [1] is above 64 µg/mL. Also, the MIC90 in data set [2] was below 0.016 µg/mL.

On to `CCO/N=C(/C)CCN1CCC2(CCN(c3nc(=O)c4cc(C(F)(F)F)cc([N+](=O)[O-])c4s3)CC2)C1`, for which the MIC90 in data set [2] was determined as 0.241 µg/mL (≈ 0.457 µM).

With `CCON=C1CCC(CN2CCN(c3nc(=O)c4cc(C(F)(F)F)cc([N+](=O)[O-])c4s3)[C@H](C)C2)CC1` (stereo not given in full), in data set [1], the half-maximal cytotoxic concentration (CC50) is above 64 µg/mL. In addition, the MIC90 in data set [2] is below 0.016 µg/mL.

As for `CO/N=C(\C)CN1CCC2(CCN(c3nc(=O)c4cc(C(F)(F)F)cc([N+](=O)[O-])c4s3)CC2)C1`, the MIC90 in data set [2] is 0.085 µg/mL (≈ 0.17 µM).

On to `NNC(=O)c1ccncc1` [ISONIAZID], for which the Activity in data set [3] was 1.76 log10CFU. For the same compound, in data set [2], the MIC90 worked out at 0.031 µg/mL (≈ 0.226 µM).

`CON=C1CCC(CN2CCN(c3nc(=O)c4cc(C(F)(F)F)cc([N+](=O)[O-])c4s3)[C@H](C)C2)CC1` (stereo not given in full): the MIC90 in data set [2] came out at 0.023 µg/mL (≈ 0.0448 µM).
